Rows were chosen to be rich in hits. Some 3.9% of all compounds tested hit in one or more screens of this group.
AHR act: AHR activators, primary screen, cell-based, luminescence, luciferase reporter, human; Aryl hydrocarbon receptor (Homo sapiens), P35869; AHR-responsive luciferase reporter cells; activation, % at 5 µM; actives 2.5% (n = 320,000); AID 2796, 2010; in the data active = activation above about 47%;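 note: 0% = vehicle wells and 100% = reference agonist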
HIF activator: HIF pathway transcriptional activators, primary screen, cell-based, U2OS HRE-luciferase, luminescence; U2OS HRE-luciferase reporter; normalized: DMSO 0%, desferrioxamine 100%; activation, % at 7.5 µM (by protocol); actives 0.32% (n = 300,000); AID 1910, 2009;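 active = mean activation of at least 10% of the iron chelator positive control signal, with at least half of replicates also reaching 10%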
FXN GAA850 act: FXN promoter activators, primary screen, cell-based, luciferase luminescence, HEK293 lucGAA850. actives 0.56% (n = 360,000). activation, % at 6 µM. HEK293 lucGAA850 FXN promoter luciferase reporter, 24 h; percent of 10 µM SAHA response;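 active = activation above the average of all compounds screened plus 3 SD, cutoff fixed separately per campaign, cut at about 7.5% in these data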;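 note: 0% = DMSO wells and 100% = 10 µM SAHA wells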
SR-BI DiI-HDL act: activators of SR-BI mediated DiI-HDL uptake, primary screen, ldlA[mSR-BI] CHO cells, DiI fluorescence. activation, % at 12.5 µM. actives 0.096% (n = 320,000). 3 h; 100 = double the neutral-control signal;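 active = mean replicate activation of at least 60% and every replicate at or above 60%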;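 note: 0% = median plate neutral-control signal and 100% = twice that signal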
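Material – SR-BI-overexpressing, LDLR-lacking CHO cells · Medium – BSA-supplemented, HEPES-buffered Ham's F12, pH 7.4 · Doses – single concentration · Times – compound with DiI-HDL co-incubation, 3 h at 37 °C · Measured by – bottom-read fluorescence, 550/595 nm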
ABCB6 inh 2: ABCB6 transporter inhibitors, primary screen, K562-ABCB6 cells, flow cytometry, MLPCN library; fluorescence ratio to DMSO, % at 10 µM; K562-ABCB6 porphyrin accumulation, 1 h; stronger effect = lower value; actives 0.19% (n = 360,000);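 active = fluorescence ratio to DMSO below 75%, the collection mean minus 3 SD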;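 note: signal is porphyrin accumulated inside mitochondria; 100% equals median channel fluorescence of DMSO control wells; lower ratio means ABCB6 inhibition with less porphyrin fluorescence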
SR-BI DiI inh: inhibitors of SR-BI mediated HDL lipid uptake, primary screen, ldlA[mSR-BI] cells, fluorescence, single point | inhibition, % at 12.5 µM | AID 488896, 2010 | actives 0.96% (n = 320,000) | Scavenger receptor class B member 1 (Mus musculus), Q61009 | ldlA[mSR-BI] CHO cells, DiI-HDL uptake fluorescence, 3 h;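 active = mean replicate inhibition of at least 70% and a set share of replicates each scoring 70 or more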;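 note: 0% = median of neutral control wells and 100% = median of positive control wells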
Target sequence (Q61009 whole entry, looked up): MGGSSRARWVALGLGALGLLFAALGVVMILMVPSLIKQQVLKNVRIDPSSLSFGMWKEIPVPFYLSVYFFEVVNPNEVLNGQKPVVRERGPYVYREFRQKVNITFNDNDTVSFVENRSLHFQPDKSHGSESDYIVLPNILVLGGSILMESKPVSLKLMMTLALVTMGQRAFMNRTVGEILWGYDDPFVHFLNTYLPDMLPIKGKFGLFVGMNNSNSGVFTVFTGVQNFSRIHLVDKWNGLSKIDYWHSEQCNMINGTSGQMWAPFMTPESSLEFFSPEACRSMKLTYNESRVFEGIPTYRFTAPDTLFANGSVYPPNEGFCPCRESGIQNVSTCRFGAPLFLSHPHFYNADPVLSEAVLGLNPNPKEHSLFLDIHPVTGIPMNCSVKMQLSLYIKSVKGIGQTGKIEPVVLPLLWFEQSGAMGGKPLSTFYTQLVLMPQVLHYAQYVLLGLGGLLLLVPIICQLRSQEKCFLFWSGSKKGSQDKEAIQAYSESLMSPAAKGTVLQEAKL
AHR act cf: AHR activators, confirmation, cell-based, luminescence, luciferase reporter, human. shares compounds with AHR act. human cells, AHR-responsive luciferase reporter. activation, % at 9 µM. actives 87% (n = 2,300). AID 2845, 2010; in the data active = activation above about 49%;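 note: HepG2 hepatoma cells carrying a DRE-driven firefly luciferase reporter; 0% = vehicle wells and 100% = reference agonist wells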
PXR counter: human PXR activators, counter-screen for AHR activator project, cell-based, luciferase luminescence; shares compounds with AHR act; cell-based PXR reporter; activation, % at 11.6 µM; actives 88% (n = 2,300); in the data active = activation above about 11%;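 note: human hepatoma DPX-2 cells expressing full-length human PXR; 0% = DMSO and 100% = reference agonist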
* = called active by the depositor; . = not tested or not shown.

SMILES	AHR act	HIF activator	FXN GAA850 act	SR-BI DiI-HDL act	ABCB6 inh 2	SR-BI DiI inh	AHR act cf	PXR counter
COc1ccc(C(=O)Nc2ccccc2C(=O)N/N=C/c2ccco2)cc1	137*	1	7	25	95	-25	100*	29*
Cc1ccn2c(/C=N/OCc3ccc(F)cc3)c(-c3ccc(Cl)cc3)nc2c1	5	0	1	-63	92	63	.	.
CCCC(=O)Nc1nc(C)c(-c2csc(Nc3cc(OC)ccc3OC)n2)s1	85*	-1	-1	-94	100	94*	76*	45*
O=C(Nc1ccc2c(c1)OCO2)c1ccc(S(=O)(=O)NCC2CCCO2)cc1 (centres undefined)	84*	0	1	-7	95	7	14	21*
Cc1cc(C(=O)CCC(=O)NCc2ccccc2F)c(C)s1	3	-1	0	17	105	-17	.	.
CCN(C[C@H]1N[C@@](CC)(C(=O)OC)[C@H]2C(=O)N(Cc3ccccc3)C(=O)[C@@H]12)C(=O)COC	1	.	-2	-4	97	4	.	.
Cc1cccc(NC(=O)CN2CCN(C(=O)CN3C(=O)NC4(CC(C)CC(C)(C)C4)C3=O)CC2)c1C (centres undefined)	.	.	1	-10	99	10	.	.
NS(=O)(=O)c1ccc(NC(=O)CN2CCc3ccccc32)cc1	12	1	2	3	99	-3	.	.
CCCc1nc2ccccc2n1CC(O)COc1ccc(NC(C)=O)cc1 (centres undefined)	1	0	2	4	104	-4	.	.
c1ccc(-c2csc3nnc(SCc4ccc5c(c4)OCO5)n23)cc1	84*	0	3	-2	102	2	48*	130*
COc1ccc(/C=C/C(=O)Nc2cccc(S(=O)(=O)N3CCOCC3)c2)cc1OC	.	.	0	-67	93	67	.	.
O=C(Nc1cccc(S(=O)(=O)N2CCCC2)c1)c1ccc2c(c1)OCO2	88*	0	1	-21	104	21	64*	209*
C=C(C)CNC(=S)N/N=C(\C)c1ccc(-n2ccnc2)cc1	94*	0	2	10	101	-10	98*	36*
Cc1cccc(-c2nsc(SCC(=O)Nc3ccc4c(c3)OCO4)n2)c1	105*	2	3	-2	96	2	21	16*
Cc1cc(N)n2ncc(-c3cccc(Br)c3)c2n1	93*	.	5	-14	92	14	125*	34*
Nc1c(-c2ccccc2)cnn1-c1ccccc1	0	2	4	11	99	-11	.	.
CCOc1cc2c3c(c1)C1(C(=O)N3C(C)(C)C=C2C)C(C#N)=C(N)Oc2cc(O)ccc21 (centres undefined)	21	0	-4	.	104	.	.	.
CC(/C=C/c1ccccc1)=N\Nc1nc(C)cc(C)n1	89*	0	2	.	102	.	39	28*
COc1cccc(Nc2cc(C)nc3ccccc23)c1	44	0	-1	35	93	-35	.	.
O=C(Nc1cccc(Cl)c1)c1ccncc1	17	1	0	-3	90	3	.	.
Cc1ccc(OC(F)F)c(NC(=O)Nc2ccc3c(c2)OCO3)c1	82*	1	1	-26	96	26	75*	47*
N#CC1=C(N)Nc2nc3ccccc3n2C1c1ccc(Cl)cc1 (centres undefined)	99*	1	3	-6	98	6	69*	49*
Cc1ccc(Cn2c(O)c(N=O)c3ccccc32)cc1	0	0	0	28	99	-28	.	.
COc1ccc([C@@H]2[C@@H]3C(=O)N(C(C)(C)C)C(=O)[C@@H]3[C@]3(Cc4ccc(Cl)cc4)C(=O)N(c4cccc(F)c4)C(=O)N23)cc1	0	.	0	17	99	-17	.	.
FC(F)(F)c1cc(-c2ccc3c(c2)OCO3)nc(NCc2ccco2)n1	91*	0	5	1	91	-1	75*	26*
SMILES	AHR act	HIF activator	FXN GAA850 act	SR-BI DiI-HDL act	ABCB6 inh 2	SR-BI DiI inh	AHR act cf	PXR counter
O=C(OCc1cc(=O)n2ccsc2n1)c1ccccc1NCCO	79*	.	0	.	104	.	79*	5
CCn1c(-c2sc(-c3ccccc3)nc2C)n[nH]c1=S	81*	-1	3	-18	105	18	119*	19*
Cc1ccc(C(=O)NCCc2nnc3ccc(SCC(=O)Nc4nnc(C)s4)nn23)cc1	.	.	1	.	95	.	.	.
CS(=O)(=O)c1ccccc1-c1nnc(NC(=O)Cc2ccccc2)o1	0	0	3	1	99	-1	.	.
COc1ccccc1-c1ccc2c(c1)C(C)(Cc1ccc(Cl)cc1)C(=O)N2 (centres undefined)	.	.	2	.	104	.	.	.
C/C(=N/Nc1nc(-c2ccc(Cl)cc2)cs1)c1cccs1	104*	0	0	-79	99	79*	132*	17*
Cc1ccc(Nc2nc(N)c([N+](=O)[O-])c(N3CCOCC3)n2)cc1C	119*	0	4	-17	91	17	83*	21*
CCOC(=O)C1CCN(S(=O)(=O)c2ccc(CC)cc2)CC1	-1	0	-1	27	95	-27	.	.
O=C(Nc1ccc(F)cc1)c1cccnc1N1CCCCC1	3	0	2	-1	103	1	.	.
CNC(=S)N/N=C1\C(=O)c2cccc3cccc1c23	90*	-12	2	.	91	.	114*	39*
Cc1cc2c(cc1C)NC(=O)CC(C(F)(F)C(F)(F)C(F)(F)F)=N2	15	1	0	10	99	-10	.	.
O=C(Nc1ccc2c(c1)OCO2)C(=O)c1c[nH]c2ccccc12	84*	1	3	-41	97	41	70*	38*
Cc1cccc(C)c1OCCCn1ccnc1	136*	-25	-1	11	101	-11	36	16*
Cn1cc(/C=C2\SC(=O)N(c3ccccc3)C2=O)c2ccccc21	99*	2	5	-13	93	13	69*	20*
